In ChEMBL document CHEMBL1140550, “New 'chemical probes' to examine the role of the hFPRL1 (or ALXR) receptor in inflammation” (Bioorg Med Chem Lett, 2007):
The source made the active and inactive calls. The calls are words filed in the database; no cut-off is given here.

Columns and labels:
[1] = Inhibition of IL8-induced human PMN migration after 45 mins; format: functional; details: 0.75 h
Procedure, shortened: (§1)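 Human polymorphonuclear neutrophils from at least three donors, exposed to compound (final DMSO 0.1%). Migration toward a gradient of IL-8 or fMLP chemo-attractant (10 nM each) followed by fluorescence. Mean IC50 reported.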

Blood = assay: Stimulation of IL6 secretion in human whole blood after 18 hrs; format: functional, tissue-based
Procedure, shortened: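 Heparinized human whole blood, 50% final, preincubated with compound for 1 h at 37 °C, 5% CO2, then stimulated with IL-1β (300 pM final) for 18 h. Final DMSO 0.1%. IL-6 in supernatant/plasma measured by electrochemiluminescence immunoassay.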

[2] = Inhibition of fMLP-induced human PMN migration after 45 mins; format: functional; details: 0.75 h; procedure, shortened: as §1
[3] = biological target: T1, N-formyl peptide receptor 2 (Homo sapiens, UniProt P25090); assay: Agonist activity at human recombinant FPRL1 expressed in CHO cells assessed as calcium flux by aequorin based bioluminescence assay; format: functional, cell-based
T1 sequence (P25090 whole entry): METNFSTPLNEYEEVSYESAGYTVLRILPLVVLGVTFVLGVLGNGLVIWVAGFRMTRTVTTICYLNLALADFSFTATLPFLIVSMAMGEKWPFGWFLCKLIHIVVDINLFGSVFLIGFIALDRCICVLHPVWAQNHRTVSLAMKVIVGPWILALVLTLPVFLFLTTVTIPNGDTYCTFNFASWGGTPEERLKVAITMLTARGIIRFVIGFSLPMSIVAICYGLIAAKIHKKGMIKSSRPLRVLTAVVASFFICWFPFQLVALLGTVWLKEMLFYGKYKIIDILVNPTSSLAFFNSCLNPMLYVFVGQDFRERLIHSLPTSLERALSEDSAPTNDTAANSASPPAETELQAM
Procedure, shortened: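 EC50 from Ca2+ flux in recombinant CHO cells co-expressing human FPRL1, Gα15 protein and aequorin. Values without standard deviation are the mean of two data points.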

fMet-Leu-Phe receptor = biological target: T2, fMet-Leu-Phe receptor (Homo sapiens, UniProt P21462); assay: Agonist activity at human recombinant FPR expressed in CHO cells assessed as calcium flux by aequorin based bioluminescence assay; format: functional, cell-based
T2 sequence (P21462 whole entry): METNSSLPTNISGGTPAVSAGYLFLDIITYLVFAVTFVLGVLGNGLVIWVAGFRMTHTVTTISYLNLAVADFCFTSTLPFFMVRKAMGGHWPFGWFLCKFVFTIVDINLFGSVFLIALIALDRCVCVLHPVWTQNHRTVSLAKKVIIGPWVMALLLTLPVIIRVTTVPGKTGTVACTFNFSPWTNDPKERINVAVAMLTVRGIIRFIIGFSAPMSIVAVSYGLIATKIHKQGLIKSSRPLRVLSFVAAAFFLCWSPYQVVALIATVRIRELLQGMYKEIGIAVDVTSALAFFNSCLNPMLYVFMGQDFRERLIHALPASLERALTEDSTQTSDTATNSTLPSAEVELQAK
Procedure, shortened: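 CHO cells stably transfected with human FPR, aequorin and Gα15 protein; EC50 derived from Ca2+ flux read by aequorin luminescence.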

Row | Compound | IC50 [1] [nM] | Activity (Blood) | IC50 [2] [nM] | EC50 [3] [nM] | EC50 (fMet-Leu-Phe receptor) [nM]
1 | CC(C)c1c(NC(=O)Nc2ccc(Cl)cc2)c(=O)n(-c2ccccc2)n1C | 240 | Active | 640 | – | –
2 | CC(C)c1c(NC(=O)Nc2ccccc2Cl)c(=O)n(-c2ccccc2)n1C | – | – | – | > 10000 | –
3 | CCc1nc2ccccc2n1[C@@H]1CCN(C(=O)c2nc3ccc(OC)cc3[nH]2)C1 | – | – | – | 1870 | > 10000
